Values after ≈ are worked out from the molar mass of the structure shown.
Tests used:
[1] = Cytotoxicity against african green monkey Vero C1008 cells after 72 hrs by MTT assay; assay type: cell-based; details: chlorocebus sabaeus
Summary of the method: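 Mammalian VERO C1008 cells were exposed to the compounds in microtitre plates, viability was read by MTT assay, and CC50 values were determined.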

[2] = system: Mycobacterium tuberculosis; assay: Antimycobacterial activity against Mycobacterium tuberculosis H37Rv after 7 days by resazurin based microdilution assay; assay type: functional; details: 168 h
Summary of the method: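 M. tuberculosis H37Rv in resazurin microtitre assay (REMA) with two-fold serial dilutions of compound; isoniazid as reference drug. MIC taken as lowest concentration giving complete inhibition, read visually by colour change (blue stays blue without growth, turns pink with growth).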

SMILES | CC50 at 72 h [1] [µM] | MIC [2] [µM]
C=C(C)COc1ccc(/C=C/C(=O)Nc2nnc(-c3ccccc3)[nH]2)cc1 | 1420 | 9 (≈ 3.24 µg/mL)
O=C(/C=C/c1cccc([N+](=O)[O-])c1)Nc1nnc(-c2ccccc2)[nH]1 | 1990 | 9.7 (≈ 3.25 µg/mL)
NNC(=O)c1ccncc1 [ISONIAZID] | 1460 | 1.8 (≈ 0.247 µg/mL)
O=C(/C=C/c1ccc(Cl)cc1)Nc1nnc(-c2ccccc2)[nH]1 | 1620 | 92.6 (≈ 30.1 µg/mL)
O=C(/C=C/c1ccc(O)cc1)Nc1nnc(-c2ccccc2)[nH]1 | 1850 | 40.8 (≈ 12.5 µg/mL)
O=C(/C=C/c1ccc([N+](=O)[O-])s1)Nc1nnc(-c2ccccc2)[nH]1 | 1670 | 4.8 (≈ 1.64 µg/mL)
Cc1ccc(/C=C/C(=O)Nc2nnc(-c3ccccc3)[nH]2)cc1 | 1760 | 82.2 (≈ 25 µg/mL)
Nc1ccc(/C=C/C(=O)Nc2nnc(-c3ccccc3)[nH]2)cc1 | 1910 | 20.5 (≈ 6.26 µg/mL)
O=C(/C=C/c1ccc2c(c1)COC2)Nc1nnc(-c2ccccc2)[nH]1 | 1820 | 18.8 (≈ 6.25 µg/mL)
O=C(/C=C/c1ccccc1)Nc1nnc(-c2ccccc2)[nH]1 | 1570 | 86.2 (≈ 25 µg/mL)
COc1ccc(/C=C/C(=O)Nc2nnc(-c3ccccc3)[nH]2)cc1 | 1280 | 39.1 (≈ 12.5 µg/mL)
O=C(/C=C/c1ccco1)Nc1nnc(-c2ccccc2)[nH]1 | 2180 | 11.6 (≈ 3.25 µg/mL)
COc1ccc(/C=C/C(=O)Nc2nnc(-c3ccccc3)[nH]2)cc1OC | 1210 | 4.6 (≈ 1.61 µg/mL)
O=C(/C=C/c1cccc(Cl)c1)Nc1nnc(-c2ccccc2)[nH]1 | 1470 | 38.6 (≈ 12.5 µg/mL)
O=C(/C=C/c1ccc(OC(F)(F)F)cc1)Nc1nnc(-c2ccccc2)[nH]1 | 1560 | 8.6 (≈ 3.22 µg/mL)

— ChEMBL document CHEMBL1914372, “Synthesis and preliminary biological evaluation of novel N-(3-aryl-1,2,4-triazol-5-yl) cinnamamide derivatives as potential antimycobacterial agents: an operational Topliss Tree approach” (Bioorg Med Chem Lett, 2011)
